Measured values of several laboratories.
Lines come from different studies, so protocols differ.
Delta-aminolevulinic acid dehydratase C162A/K59N: Delta-aminolevulinic acid dehydratase (Homo sapiens, UniProt P13716, C162A/K59N)
AVPR2: Vasopressin V2 receptor (AVPR2, Homo sapiens, UniProt P30518)
HSP90B1: Endoplasmin (HSP90B1, Canis lupus familiaris, UniProt P41148)
BACE1: Beta-secretase 1 (BACE1, Homo sapiens, UniProt P56817)

The IC50 of `Nc1ncc(-c2nc(N3CCOCC3)nc(N3C[C@H]4CC[C@@H](C3)O4)n2)c(C(F)F)n1` is reported as 42.2 nM (Serine/threonine-protein kinase mTOR (MTOR, Homo sapiens, UniProt P42345); ligand displacement, TR-FRET).
For `CCOC(=O)c1nn(C(=O)c2cccc(C)c2)c2ccccc2c1=O`, the IC50 was 210 nM (Neutrophil elastase (ELANE, Homo sapiens, UniProt P08246); enzyme activity, inhibitor, fluorescence).
`CCC(C)(O)C(=O)N1CCC(NC(=O)Nc2ccc(OC(F)(F)F)c(F)c2)CC1` (stereo not shown) has an IC50 of 13 nM (Bifunctional epoxide hydrolase 2 (Ephx2, Mus musculus, UniProt P34914); enzyme activity, inhibitor).
`CN1CCN(c2ccc(Nc3ncc4cc(C#N)c(=O)n(C5CCCC5)c4n3)cc2)CC1` has an IC50 of 86.8 nM (Ephrin type-B receptor 2 (EPHB2, Homo sapiens, UniProt P29323); enzyme activity, inhibitor).
For `O=C(O)c1cccnc1Nc1cccc(C(F)(F)F)c1`, the IC50 was 13000 nM (Delta-aminolevulinic acid dehydratase C162A/K59N; enzyme activity, inhibitor, absorbance; pH 8, with preincubation).
`Cc1ccc(C(=O)Nc2ccc(Oc3cc4cnn(C)c4cc3-c3cn[nH]c3)c(F)c2)c(=O)n1-c1ccc(F)cc1` has an IC50 of 170 nM (Proto-oncogene tyrosine-protein kinase ROS (ROS1, Homo sapiens, UniProt P08922); phosphorylation in cells, inhibitor, western blot).
`NCCCC[C@H](NC(=O)[C@@H]1CCCN1C(=O)[C@@H]1CSSC[C@H](N)C(=O)N[C@@H](Cc2ccc(O)cc2)C(=O)N[C@@H](Cc2ccccc2)C(=O)N[C@@H](CCC(N)=O)C(=O)N[C@@H](CC(N)=O)C(=O)N1)C(=O)NCC(N)=O` has an IC50 of 14 nM (AVPR2; ligand displacement, radioligand; cell membranes).
`O=Cc1cc(Br)cc(Br)c1O` gave an IC50 of 22000 nM (Delta-aminolevulinic acid dehydratase C162A/K59N; enzyme activity, inhibitor, absorbance; pH 8, with preincubation).
`CCC(C)n1ncn(-c2ccc(N3CCN(c4ccc(OCC5COC(Cn6cncn6)(c6ccc(Cl)cc6Cl)O5)cc4)CC3)cc2)c1=O` (stereo not shown) gave an IC50 of 31100 nM (AVPR2; calcium signal, antagonist).
`CC(C)C[C@H](NC(=O)[C@H](Cc1ccccc1)NC(=O)[C@@H](N)Cc1ccc(O)cc1)C(=O)N[C@@H](Cc1ccccc1)C(=O)N[C@@H](CCCNC(=N)N)C(=O)N1CCC[C@H]1C(=O)N[C@@H](CCCNC(=N)N)C(=O)N[C@@H](CC(N)=O)C(N)=O` has an IC50 of 0.09 nM (Neuromedin-U receptor 2 (Mus musculus, UniProt Q8BZ39); ligand displacement, radioligand; cell membranes).
With `COc1ccc2c(c1OCc1ccc(OC(F)(F)F)cc1)C[C@@H](C(=O)O)N(c1nc3ccc(F)cc3o1)C2` the IC50 was > 10000 nM (Type-1 angiotensin II receptor (AGTR1, Homo sapiens, UniProt P30556); ligand displacement).
`O=C(Nc1ccc(Cl)cc1)N1CCC(n2c(=O)[nH]c3c(Br)cccc32)CC1` has an IC50 of > 100000 nM (SMUG1 (Homo sapiens, UniProt Q53HV7); enzyme activity, inhibitor).
`CCCCn1c(Sc2ccc(Cl)cc2Cl)nc2c(N)ncnc21` gave an IC50 of 800 nM (HSP90B1; ligand displacement, FP).
With `CCCc1cc2cc(-n3nc(C)c4c3CC(C)(C)CC4=O)cc(N[C@H]3CC[C@H](O)CC3)c2c(=O)[nH]1` the IC50 was > 50000 nM (HSP90B1; ligand displacement, FP).
For `Cc1ccccc1-c1noc(-c2ccc(NC(=O)C3CC(=O)N(Cc4cccnc4)C3)cc2)n1` (stereo not shown), the IC50 was > 10000 nM (Relaxin-3 receptor 1 (RXFP3, Homo sapiens, UniProt Q9NSD7); cAMP, antagonist, TR-FRET).
`CC(C)C[C@H](NC(=O)[C@@H]1COCCCCCCCC(=O)N2CCC[C@H]2C(=O)N1)C(=O)[C@@]1(C)CO1` gave an IC50 of > 10000 nM (Proteasome Macropain subunit MB1 (PSMB5, Homo sapiens, UniProt P28074); enzyme activity, inhibitor, fluorescence).
`Cc1cc2cc(c1)C(=O)N[C@H]([C@H](O)CN(Cc1cccc(C(C)C)c1)C(=O)OC(C)(C)C)CCC/C=C/CCCC2=O` has an IC50 of > 10000 nM (BACE1; enzyme activity, inhibitor).
For `CC(C)=CCCC(C)=CCc1c(O)cc2occ(-c3ccc(O)cc3)c(=O)c2c1O`, the IC50 was > 200000 nM (BACE1; enzyme activity, inhibitor).
`C=CC(=O)Nc1cc(Nc2nccc(-c3cn(C4CC4)c4ccccc34)n2)c(OC)cc1N(C)CCN(C)C` gave an IC50 of 3.09 nM (Epidermal growth factor receptor (EGFR, Homo sapiens, UniProt P00533, L747S); enzyme activity, inhibitor, TR-FRET).
